Screening data as filed in PubChem BioAssay.
A selection: hits, their analogues and other compounds. The true share with any hit is near 1.6%.
GSTO1 inh – inhibitors of recombinant GSTO1, primary screen, counter-screen for RBBP9 inhibitor project, biochemical, fluorescence polarization | Glutathione S-transferase omega-1 (Homo sapiens), P78417 | activity-based probe fluorescence polarization | inhibition, % at 5.96 µM | hit rate 1.1% among 300,000 | AID 1974, 2009;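 active = inhibition above the campaign mean inhibition plus 3 SD, cut at about 35% in these data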
JMJD2C inh – inhibitors of GASC-1 histone demethylase, primary screen, biochemical, fluorescence, DELFIA europium | Lysine-specific demethylase 4C (Homo sapiens), Q9H3R0 | GST-JMJD2C(1-420) H3K9me3 demethylation | inhibition, % at 2.35 µM | hit rate 0.069% among 330,000 | AID 2099, 2009;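 active = more than half of a compound's replicate wells show inhibition beyond 50%, single wells judged on their own value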;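 also: signal counts dimethyl H3K9 product captured on neutravidin plate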
Apaf1 inhib – inhibitors of human Apaf-1 apoptosome, primary screen, biochemical, DEVD-Rh110 fluorescence, uHTS; reconstituted apoptosome caspase-3 activity; inhibition, % at 20 µM; hit rate 0.71% among 330,000; AID 489030, 2010; active = inhibition of at least 40% at 20 µM
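detection = Rh110 fluorescence intensity | test system = biochemical Apaf-1 apoptosome reconstitution | also added = cytochrome c and DEVD-Rh110 substrate | schedule = 30 min plus 50 min, RT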
TDP2 absorb – human TDP2 enzyme inhibitors, primary screen, biochemical, epi absorbance, recombinant enzyme; Tyrosyl-DNA phosphodiesterase 2 (Homo sapiens), O95551; hit rate 0.34% among 370,000; inhibition, % at 12.8 µM; T5PNP hydrolysis, p-nitrophenol absorbance 415 nm;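 active = inhibition above the mean of all tested compounds plus 3 SD, set per campaign, cut at about 25% in these data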
Target sequence (O95551 whole entry, looked up): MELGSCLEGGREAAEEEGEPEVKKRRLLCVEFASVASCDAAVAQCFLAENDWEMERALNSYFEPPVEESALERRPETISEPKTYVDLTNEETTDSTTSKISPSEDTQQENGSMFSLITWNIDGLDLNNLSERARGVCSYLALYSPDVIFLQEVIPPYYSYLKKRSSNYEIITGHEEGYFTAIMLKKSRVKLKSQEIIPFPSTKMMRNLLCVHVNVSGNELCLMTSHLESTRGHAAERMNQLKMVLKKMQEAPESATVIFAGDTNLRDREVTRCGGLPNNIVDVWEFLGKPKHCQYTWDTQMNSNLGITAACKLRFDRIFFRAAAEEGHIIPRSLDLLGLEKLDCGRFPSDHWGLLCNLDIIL
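System – recombinant human TDP2 · Quantity – TDP2 enzyme at 120 nM final · Doses – single concentration, 12.8 µM nominal, with 1% DMSO · Incubation – 2 h at 37 °C · Measured by – epi absorbance of p-nitrophenol freed from T5PNP by hydrolysis · Read-out – % inhibition relative to enzyme-containing and enzyme-free wells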
PAD4 inh – human PAD4 inhibitors, primary screen, biochemical, fluorescence polarization, 1536-well format | AID 485272, 2010 | hit rate 0.41% among 330,000 | inhibition, % at 6.36 µM | recombinant PAD4, RCA probe fluorescence polarization;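 active = percent inhibition above a cutoff equal to the mean of all tested compounds plus 3 SD, cut at about 15% in these data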
SUMO HTRF inh – inhibitors of in vitro SUMOylation cascade, primary screen, biochemical, HTRF, uHTS | AID 2006, 2009 | hit rate 0.36% among 290,000 | SUMO-conjugating enzyme UBC9 (Homo sapiens), P63279 | inhibition, % at 35 µM | HTRF SUMOylation assay, SAE1/SAE2 + UBC9; in the data active = inhibition above about 50%, passing the limit was not always enough
Target sequence (P63279 whole entry, looked up): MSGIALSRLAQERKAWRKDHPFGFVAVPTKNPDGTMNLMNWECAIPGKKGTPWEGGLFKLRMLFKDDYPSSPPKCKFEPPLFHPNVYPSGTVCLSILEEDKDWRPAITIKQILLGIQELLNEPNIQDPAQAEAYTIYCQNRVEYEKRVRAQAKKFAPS
GSTO1 inh conf – GSTO1 inhibitor hit confirmation, counter-screen for RBBP9 inhibitor project, biochemical, fluorescence polarization, triplicate; shares compounds with GSTO1 inh; recombinant GSTO1, probe fluorescence polarization; inhibition, % at 5.96 µM; hit rate 54% among 2,400; AID 2176, 2009;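 active = inhibition above the primary screen's cutoff, its mean inhibition plus 3 SD, cut at about 35% in these data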;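 also: loss of polarization as inhibitors block binding of rhodamine sulfonate ester activity probe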
GSTO1 recomb ABPP – inhibitors of purified human GSTO1, late-stage follow-up, biochemical, gel ABPP, SE-Rh probe, percent inhibition | shares compounds with GSTO1 inh | recombinant GSTO1, gel ABPP SE-Rh probe fluorescence | inhibition, % at 1 µM | hit rate 30% among 130;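 active = inhibition of the enzyme GSTO1 above about 75%, limit read from the data; inactive = inhibition below that limit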
Hits are given with their value; 0 = inactive; ? = inconclusive; - = no result shown; ! = not active in a repeat.

SMILES | GSTO1 inh | JMJD2C inh | Apaf1 inhib | TDP2 absorb | PAD4 inh | SUMO HTRF inh | GSTO1 inh conf | others
CC1(OC(=O)C2CCCC2)C(=O)C=C2C=C3CCCCN3C=C2C1=O (stereo not drawn) | 51 | 0 | 0 | - | 0 | 0 | 0
CCCCCCN(C(=O)CCl)c1ccccc1 | 83 | 0 | 0 | 0 | 0 | 0 | 97 | GSTO1 recomb ABPP=83
O=C(c1ccccc1)c1nn(-c2ccc(Cl)cc2)c(=O)cc1C(F)(F)F | 76 | 0 | 0 | 0 | 0 | 0 | 78
C=CCCC(=O)N[C@H]1CC[C@@]23CCCN2C(=O)CCC[C@H]3[C@H]1C | - | - | - | 0 | - | - | -
O=C(CCl)N(CCc1ccccc1)CCc1ccccc1 | 79 | 0 | 0 | 0 | 0 | 0 | 96 | GSTO1 recomb ABPP=82
CCOC(=O)Cc1csc(NC(=O)NC2(C(F)(F)F)Oc3ccc(Cl)cc3O2)n1 (stereo not drawn) | 45 | 0 | 0 | 0 | 0 | 0 | 0
CCCCOc1ccc(Br)cc1/C(C)=N/NC1=NCCN1 | 0 | 0 | 0 | 0 | 0 | 0 | -
CCCc1ccc(C(=O)N2CCN(c3ccccc3OCC)CC2)cc1 | 46 | 0 | 0 | 0 | 0 | 0 | 0
CC(COc1cccc(C(F)(F)F)c1)CN1CCC(C(O)(c2ccccc2)c2ccccc2)CC1 (stereo not drawn) | - | - | - | 0 | - | - | -
CCN(c1ccc(NC(=O)COC(=O)CCC(=O)c2ccc(F)cc2)cc1)C(C)C | 38 | 0 | 0 | 0 | 0 | 0 | 0
CC1=CC(=O)c2ccccc2C1=O | 39! | 0 | 0 | 0 | 0 | 0 | 50
CCc1cc(S(N)(=O)=O)cc(CC)c1NC(C)=O | 0 | 0 | 0 | 0 | 0 | 0 | -
CC1(OC(=O)C2CCCC2)C(=O)C=C2C=C(c3ccsc3)N(C(CO)CO)C=C2C1=O (stereo not drawn) | 0 | 0 | 0 | 0 | 0 | 0 | -
COc1ccc2c(c1)CN1CN(Cc3ccc(F)cc3)S(=O)(=O)CC21 (stereo not drawn) | - | - | - | 0 | - | - | -
CCOC(=O)[C@]12CCCCC/C=C\1N(Cc1ccc(OC)cc1)C(=O)[C@H]2CC(=O)N1CCC(c2ccccc2)CC1 | - | - | - | 0 | - | - | -
Nc1c(C(=O)NC2CC2)sc2nc3c(c(-c4ccco4)c12)CC/C3=C/c1ccco1 | 62 | 0 | - | - | 0 | ? | 37
NC(=O)C1(C(N)=O)OC1c1ccc(Cl)c(Cl)c1 (stereo not drawn) | 66 | 0 | 0 | 0 | 0 | 0 | 77 | GSTO1 recomb ABPP=0
O=C(O)c1[nH]c2ccccc2c1C(c1ccccc1)c1c(C(=O)O)[nH]c2ccccc12 | 38 | 0 | 0 | 0 | 0 | 0 | 0
COc1ccc(C)cc1NC(=O)CSc1nnc(-c2n[nH]c3c2CCC3)n1N | - | - | - | 0 | - | - | -
CCOC(=O)c1ccc(NC(=O)CSc2nnc(SCc3cccc4ccccc34)s2)cc1 | - | - | - | 0 | - | - | -
[O-][n+]1onc2c1CCC(=N/O)/C2=N\Nc1ccccc1 | 40 | 0 | 0 | - | 0 | 0 | 0
COc1ccc(C2C(O)C(c3c[nH]c4ccccc34)=NN2C(=O)CCl)cc1 (stereo not drawn) | 88 | 0 | 0 | 0 | 0 | 0 | 93
N/C(=N/OC(=O)c1ccccc1Cl)c1ncc([N+](=O)[O-])s1 | 47 | 0 | 0 | 0 | 0 | 0 | 0
COc1cc(-c2nnc(SCc3cc(=O)oc4cc(O)c(O)cc34)o2)cc(OC)c1OC | 59 | 0 | 0 | 0 | 0 | 0 | 39
N=C1CCC(=N)c2c1c(O)c1ccccc1c2O | 77 | 0 | 77 | - | 43 | 63 | 77
SMILES | GSTO1 inh | JMJD2C inh | Apaf1 inhib | TDP2 absorb | PAD4 inh | SUMO HTRF inh | GSTO1 inh conf | others
Cc1cccc(C)c1NC(=S)NCCc1ccc(O)c(O)c1 | 38 | 0 | 0 | 0 | 0 | 0 | 0
NC(=O)c1cc(N)ccc1N1CCCC1 | 51 | 0 | 44 | 0 | 0 | 0 | 0
C[C@H]1[C@@H](NC(=O)c2ccc(C(C)(C)C)cc2)CC[C@@]23CCCN2C(=O)CCC[C@@H]13 | - | - | - | 0 | - | - | -
Cc1cc(N=Cc2c(O)ccc3cc(Br)ccc23)no1 | 46 | 0 | - | 0 | 0 | 0 | 0
CCOC(=O)c1c(C)[nH]c(C)c1C(=O)COC(=O)c1ccc([N+](=O)[O-])s1 | - | 0 | 0 | 0 | 0 | - | -
CCN(CC)c1ccc(C=Nc2ccc(N(C)C)cc2)c(O)c1 | 66 | 0 | 44 | 0 | 0 | 0 | 0
COc1ccc(CCNC(=O)CSc2ccc(-c3ccco3)nn2)cc1OC | 0 | 0 | 0 | 0 | 0 | 0 | -
COC(=O)CCC(=O)OC1(C)C(=O)C=C2C=C(C3CC3)N(Cc3ccc4c(c3)OCO4)C=C2C1=O (stereo not drawn) | 44 | 0 | 0 | 0 | 0 | 0 | 0
N#CCSc1nnc(-c2sc3ccccc3c2Cl)o1 | 40 | 0 | 0 | 0 | 0 | 0 | 0
Cc1ccn2cc(-c3ccc(O)c(O)c3)nc2c1 | 60 | 0 | 0 | 0 | 0 | 0 | 0
CCOc1ccc(-n2c(SCC(=O)Nc3ccc(S(=O)(=O)Nc4cc(C)nc(C)n4)cc3)nnc2-c2cccc(C)c2)cc1 | - | - | - | 0 | - | - | -
CCOc1ccc2nc(N(CCCN(C)C)C(=O)c3ccc(S(=O)(=O)N4CCCC4)cc3)sc2c1 | 0 | 0 | 0 | 0 | 0 | 0 | -
S=c1[nH]ncn1/N=C/c1ccco1 | - | - | - | 0 | - | - | -
Oc1c(CN2CCN(c3ccccc3)CC2)cc(Br)c2cccnc12 | 38 | 0 | - | 0 | 0 | 0 | 0
Cc1ccc(C(=O)Nc2nnc(CC(=O)N/N=C/c3ccc(O)c(O)c3)s2)cc1 | 38 | 0 | 0 | 0 | 0 | - | 0
CCCCC1=CC2=C(c3ccco3)C(=O)C(C)(OC(=O)c3ccc(OC)cc3)C(=O)C2=CN1CCCOC(C)C (stereo not drawn) | 0 | 0 | 0 | 0 | 0 | 0 | -
COc1ccc2nc(Nc3sc4c(c3C(N)=O)CCCC4)sc2c1 | 42 | 0 | 0 | 0 | 0 | 0 | 0
CC#CC#Cc1cccc(=O)o1 | 82 | 0 | - | 0 | 0 | 0 | 80
CC(C)Oc1ccc(CCC(=O)N/N=C/c2ccc3c(c2)OCO3)cc1 | 0 | 0 | 0 | 0 | 0 | 0 | -
CNc1nc(N)c([N+](=O)[O-])c(Nc2ccccc2)n1 | - | - | - | 0 | - | - | -
CCCSc1ccc(-c2nn(-c3ccccc3)cc2/C=C(/C#N)C(=O)NCCCOC)cc1 | 0 | 0 | 0 | 0 | 0 | 0 | -
